Bioassay records: PubChem BioAssay, Broad Institute
SIRT5 block – blocks human SIRT5 desuccinylation of peptide | Purified SirT5, succinyl-peptide AMC, trypsin-coupled fluorescence | inhibition, % at 15 µM | 1.1% of 330,000 active; in the data active = inhibition above about 15%; inconclusive = no clear call, values can overlap the other calls
FGF22 binding – FGF22 (human) thermal shift binding. AID 651658. Q9HCT0. 1.5% of 340,000 active. activity (Tm shift, normalised), % at 9.99 µM. recombinant FGF22 thermal shift, SYPRO orange fluorescence; percent of sucrose octasulfate shift, DMSO zero;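 active = mean Tm shift, scaled 0 neutral to 100 positive control, at about 1.3% or above, every replicate too, limit read from the data; inconclusive = no clear call, values can overlap the other calls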
ERAP1 inh – inhibitors of human ERAP1 aminopeptidase; inhibition, % at 10.7 µM; 0.15% of 340,000 active; recombinant ERAP1, Leu-AMC fluorescence, 60 min; Q9NZ08;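 active = mean replicate inhibition of at least 30%, or all replicates individually reaching that 30% level; inactive = mean below 30% and not every replicate reaching it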;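 note: 0% = neutral control wells and 100% = L-leucinethiol positive control wells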
Target sequence (Q9NZ08 whole entry, looked up): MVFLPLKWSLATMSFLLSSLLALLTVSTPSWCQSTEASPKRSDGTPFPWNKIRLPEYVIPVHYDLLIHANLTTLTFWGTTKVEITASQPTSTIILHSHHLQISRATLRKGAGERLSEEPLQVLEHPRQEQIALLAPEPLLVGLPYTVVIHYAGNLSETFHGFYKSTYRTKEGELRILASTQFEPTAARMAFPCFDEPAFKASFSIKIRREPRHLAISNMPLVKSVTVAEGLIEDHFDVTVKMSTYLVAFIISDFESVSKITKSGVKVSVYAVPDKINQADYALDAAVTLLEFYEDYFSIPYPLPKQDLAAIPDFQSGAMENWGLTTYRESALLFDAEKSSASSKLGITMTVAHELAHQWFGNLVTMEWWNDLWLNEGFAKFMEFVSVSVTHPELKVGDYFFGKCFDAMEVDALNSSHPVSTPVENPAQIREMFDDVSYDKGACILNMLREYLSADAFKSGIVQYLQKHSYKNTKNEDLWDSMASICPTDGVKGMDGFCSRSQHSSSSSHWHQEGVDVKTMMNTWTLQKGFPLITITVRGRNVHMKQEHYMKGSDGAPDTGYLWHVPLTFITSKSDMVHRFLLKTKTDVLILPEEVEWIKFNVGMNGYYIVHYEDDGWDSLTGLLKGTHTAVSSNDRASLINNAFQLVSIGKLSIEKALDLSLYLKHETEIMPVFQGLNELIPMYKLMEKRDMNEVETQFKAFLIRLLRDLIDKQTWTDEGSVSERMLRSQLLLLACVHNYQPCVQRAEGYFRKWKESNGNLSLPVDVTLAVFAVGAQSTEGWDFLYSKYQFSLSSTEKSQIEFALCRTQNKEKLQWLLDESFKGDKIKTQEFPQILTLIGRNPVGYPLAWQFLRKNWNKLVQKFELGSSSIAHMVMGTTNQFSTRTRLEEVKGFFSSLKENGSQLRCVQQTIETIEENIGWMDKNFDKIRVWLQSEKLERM
FN deposit inh – fibronectin deposition inhibition. AH1F fibroblasts, Alexa488-fibronectin deposition fluorescence, overnight. inhibition, % at 12.6 µM. 0.086% of 350,000 active. AID 743247;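 active = mean inhibition across replicates of 30% or more, regardless of how many single replicates reach that level; inconclusive = mean under 30% yet at least half of replicates reach 30%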;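 note: positive control wells lacked labelled fibronectin entirely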
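Test system: AH1F fibroblast monolayer depositing Alexa488-labelled fibronectin into matrix. Input: 10000 cells per well. Technique: fluorescence, ex 485 nm, em 525 nm. Buffer or medium: DMEM plus 2% serum, read in PBS. Timing: 1 h cell adhesion before compound, then overnight fibronectin incubation. Compound: single dose, pinned. Read-out basis: inhibition from reduced deposited-fibronectin fluorescence.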
PGC1a acetyl inh – modulators of PGC1a acetylation; AID 651687; U2OS PGC1a acetylation, AlphaScreen anti-acetyl-lysine; with virally co-expressed GCN5 acetyltransferase; 0.17% of 350,000 active; inhibition, % at 15.6 µM;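 active = every replicate shows inhibition of at least 40%; inconclusive = mean inhibition at least 40% but some replicate below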;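 note: 0% = neutral control wells and 100% = positive control wells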
* marks the source's active call; other numbers are inactive results; ? = inconclusive; nt = not tested or not shown. Sampled rows, rich in hits. Any-hit rate of the full collection: about 2.2%.

SMILES	SIRT5 block	FGF22 binding	ERAP1 inh	FN deposit inh	PGC1a acetyl inh
Cc1cccc(OCC(=O)Nc2ccncc2)c1C	15*	0	1	5	11
CC(C)OC(=O)CC1C(=O)NCCN1C(=S)NC(=O)c1ccccc1Cl (stereo not given)	-1	44*	-2	5	nt
COc1cc(CC(=O)OCn2nnc3ccccc3c2=O)cc(OC)c1OC	-3	44*	3	-7	nt
O=S(=O)(c1ccccc1F)N1CC[C@@H]2[C@H]1c1cc(-c3cccc(F)c3)ccc1N[C@@H]2CO	nt	nt	nt	64*	-17
C[C@@H]1CN([C@H](C)CO)C(=O)c2cc(NS(=O)(=O)c3ccc(Cl)cc3)ccc2O[C@@H]1CN(C)Cc1ccc2c(c1)OCO2	4	0	-1	-2	-7
COc1ccc(/C=C/C(=O)Nc2cc(F)ccc2C)cc1S(=O)(=O)N1CCOCC1	18*	0	-1	14	10
COc1cccc(C(=O)N2CCN(Cc3cccc(F)c3)CC2)c1	-4	nt	2	-5	3
CN1C(=O)c2ccccc2Cc2c(NCc3ccccc3)ncnc21	nt	43*	1	-1	-13
Cc1noc(C)c1NC(=O)Nc1ccc2c(c1)C(=O)N([C@H](C)CO)C[C@@H](C)[C@@H](CN(C)Cc1ccc(C(=O)Nc3ccccc3N)cc1)O2	19*	0	2	nt	6
C/C=C/c1ccc2c(c1)[C@H]1[C@H](CCN1S(=O)(=O)c1ccccc1C)[C@@H](CO)N2	7	nt	-2	-10	-5
C[C@@H]1CN([C@H](C)CO)C(=O)Cc2cc(NC(=O)Nc3ccccc3)ccc2O[C@H]1CN(C)C(=O)Nc1ccc(F)cc1	-13	-1	4	nt	2
COc1cccc(C(=O)Nc2ccc3c(c2)OC[C@@H](C)N(C(C)=O)C[C@H](C)[C@@H](OC)CN(C)C3=O)c1	nt	nt	nt	3	nt
Cc1ccc(S(=O)(=O)Nc2ccccc2C(=O)NCC2CCCO2)cc1 (stereo not given)	-1	0	0	-7	nt
CN(C)CCCN(C(=O)CCOc1ccccc1)c1nc2ccc(F)cc2s1	0	0	3	25	50*
Cc1cc(C(C)(C)C)cc(C)c1S(=O)(=O)N1CC(=O)Nc2ccccc21	-4	1.5*	-3	21	1
OC(C1=CC(=Cc2ccncc2)c2ccccc21)c1ccncc1 (stereo not given)	nt	43*	7	-4	2
C[C@@H]1CN([C@@H](C)CO)C(=O)c2cc(-c3ccccc3)cnc2O[C@H]1CN(C)C	-2	0	-3	-3	6
COc1ccc(Cc2c(-c3ccccc3)nc3ccc(C)cn23)c(C)c1	-2	0	-2	5	nt
CN1/C(=C\C(=O)COC(=O)c2nccnc2N)C(C)(C)c2ccccc21	4	0	2	-11	nt
O=C(CCc1ccccc1)NNC(=O)Nc1ccccc1	-1	43*	5	16	3
CO[C@H]1CN(C)C(=O)c2ccc(NS(=O)(=O)c3ccc(Oc4ccccc4)cc3)cc2OC[C@H](C)NC[C@H]1C	-5	0	0	-13	-4
O=C(Nc1ccccc1Cl)c1ccc2ccccc2c1	0	0	-2	2	-4
Cc1noc(C)c1NC(=O)Nc1ccc2c(c1)C(=O)N([C@H](C)CO)C[C@H](C)[C@@H](CN(C)Cc1ccccc1)O2	3	-1	4	nt	nt
CCNC(=O)C[C@H]1CC[C@H](NS(=O)(=O)c2ccc(C)cc2)[C@H](CO)O1	8	-1	-2	nt	-2
COc1ccccc1C(=O)NNC(=S)NC(=O)c1sc2ccccc2c1Cl	nt	nt	nt	8	nt
SMILES	SIRT5 block	FGF22 binding	ERAP1 inh	FN deposit inh	PGC1a acetyl inh
CC[n+]1c(C)sc2c3ccsc3ccc21	2	43*	12	8	1
COc1ccc(C2CCc3cc4c(cc3C2=NO)OCO4)cc1OC (stereo not given)	nt	43*	3	13	0
Cc1[nH]c2ccccc2c1/C=N/NC(=O)c1ccccc1	4	-1	-2	9	nt
O=[N+]([O-])c1cccnc1NCc1cccs1	-6	43*	-1	-5	nt
COc1ccc(N2CCN(CC(=O)Nc3cccc(S(=O)(=O)N4CCOCC4)c3)CC2)cc1	15*	-1	1	1	0
CCC(C)C1NC(=S)N(C2CCCCC2)C1=O (stereo not given)	nt	nt	nt	3	28
COc1ccc(CCN(C)Cc2c(O)ccc3cc(Br)ccc23)cc1OC	-4	-1	-3	6	10
CCCCCCCCN1C(=O)[C@H](CC(=O)NCCC(C)C)C[C@@]2(C(=O)OCC)CCCC=C12	21*	0	-3	3	nt
CCNS(=O)(=O)c1ccc(NC(=S)NCC2CCCO2)cc1 (stereo not given)	-1	43*	-5	-1	0
O=C(C1Cc2ccccc2CN1S(=O)(=O)c1ccc(F)cc1)N1CCCCCC1 (stereo not given)	nt	nt	nt	-1	-27
CCCCNc1nc2c(c(=O)[nH]c(=O)n2C)n1CCCc1ccccc1	nt	43*	3	-1	6
O=S(=O)(c1ccc(Cl)cc1)c1snnc1-c1ccccc1	nt	nt	nt	nt	42*
c1ccc(Nc2cccc3c(Nc4ccccc4)cccc23)cc1	-8	0	nt	-6	2
CCOc1cc(C(=O)NC(CC(=O)O)c2ccc(OC3CCCC3)cc2)cc(OCC)c1OCC (stereo not given)	24*	0	3	0	nt
COC(=O)C[C@H]1CC[C@H]2[C@H](COc3ccc(NC(=O)Nc4cccc(C)c4)cc3C(=O)N2C)O1	-11	0	1	-2	6
CCCC#Cc1ccc2c(c1)[C@@H]1[C@@H](CCN1S(=O)(=O)c1ccccc1C)[C@@H](CO)N2	18*	nt	-1	-13	nt
CCC(=O)N1[C@H](CO)[C@H]2c3ccccc3N(C(=O)Nc3cccc(Cl)c3)C[C@H]21	2	1	-1	nt	-3
COCC(=O)N1C[C@H](C)[C@@H](OC)CN(C)C(=O)c2ccc(NC(=O)NC(C)C)cc2OC[C@H]1C	-3	0	-1	-4	-10
NNC(=S)Nc1cccc(-c2n[nH]c(=S)o2)c1	18*	0	-8	-1	2
CC1=C/C(=N\NC(=S)NCc2ccccc2)CC1	18*	1	1	-2	3
c1ccc(-c2cnnc(SCc3cn4cccnc4n3)n2)cc1	nt	nt	nt	nt	11
COCCN(C(=O)CCc1nnc(CCc2c[nH]c3ccccc23)o1)C(C)C	-3	44*	-2	7	nt
COc1ccc(S(=O)(=O)Nc2ccc3c(c2)CC(=O)N([C@@H](C)CO)C[C@H](C)[C@@H](CN(C)S(C)(=O)=O)O3)cc1	nt	0	1	-6	-16
